Source: ChEMBL document CHEMBL2057133, “A 20S combined with a 22R configuration markedly increases both in vivo and in vitro biological activity of 1α,25-dihydroxy-22-methyl-2-methylene-19-norvitamin D3” (J Med Chem, 2012)
The source made the active and inactive calls. The calls are words filed in the database; no cut-off is given here.

Tests used:
[1] = tested on: Rattus norvegicus; experiment: Calcium mobilization in vitamin-D deficient weanling Sprague-Dawley rat bone assessed as increase in serum calcium level at 32 to 70200 pmol, ip administered every 24 hrs for 4 consecutive days measured 24 hrs post last dose relative to vehicle treated control; type: functional, organism-based
In short: (§1)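 Male weanling Sprague-Dawley rats were fed Diet 11 (0.47% Ca) + AEK oil for 1 week, then 0.02% Ca + AEK oil for 3 weeks, then 0.47% Ca for 1 week, then 0.02% Ca for 2 weeks. Dosing began in the last week on 0.02% Ca: four daily intraperitoneal doses. Serum calcium was measured in neck blood 24 h after the last dose and expressed as the difference from vehicle controls. Mean ± SEM of 6 values.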

[2] = tested on: Rattus norvegicus; experiment: (§2) Calcium mobilization in vitamin-D deficient weanling Sprague-Dawley rat intestine assessed as increase in serosal/mucosal calcium level at 32 to 7020 pmol, ip administered every 24 hrs for 4 consecutive days measured 24 hrs post last dose by everted gut sac method relative to vehicle treated control; type: functional, organism-based
[3] = target: T1, Vitamin D3 receptor (Rattus norvegicus, UniProt P13053); experiment: Displacement of [3H]-1alpha,25(OH)2D3 from recombinant rat VDR after overnight incubation by scintillation counting
T1 sequence (P13053 whole entry): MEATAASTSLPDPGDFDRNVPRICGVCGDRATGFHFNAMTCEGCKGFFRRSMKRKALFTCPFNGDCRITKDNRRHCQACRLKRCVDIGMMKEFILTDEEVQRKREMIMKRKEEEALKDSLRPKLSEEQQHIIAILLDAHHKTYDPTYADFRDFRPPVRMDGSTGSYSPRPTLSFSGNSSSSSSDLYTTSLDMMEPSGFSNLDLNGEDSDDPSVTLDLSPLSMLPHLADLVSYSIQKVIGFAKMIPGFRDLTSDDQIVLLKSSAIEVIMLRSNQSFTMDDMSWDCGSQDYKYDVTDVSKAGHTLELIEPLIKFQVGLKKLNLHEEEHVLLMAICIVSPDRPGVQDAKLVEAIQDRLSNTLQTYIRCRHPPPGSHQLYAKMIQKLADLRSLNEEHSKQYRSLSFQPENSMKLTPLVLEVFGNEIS
In short: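 Competition assay using full-length recombinant rat VDR with radiolabeled 1α,25-(OH)2D3 at 1 nM. Ki was derived from dose-response curves using a Kd of 0.2 nM. Run in duplicate on two separate occasions.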

[4] = tested on: HL-60; experiment: Induction of human HL60 cell differentiation after 4 days by NBT reduction assay; type: functional; settings: HL-60, 96 h, read-out: ED50 (the source's name)
[5] = tested on: HL-60; experiment: Ratio of 1alpha,25-(OH)2D3 ED50 to compound ED50 for induction of human HL60 cell differentiation; type: functional
In short: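 HL-60 promyelocyte differentiation to monocytes was scored as the percentage of cells reducing nitro blue tetrazolium. ED50 is the concentration giving 50% maturation, from dose-response curves; the experiment was done twice in duplicate. The ratio is the average of 1α,25-(OH)2D3 ED50 over analogue ED50.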

[6] = tested on: Rattus norvegicus; experiment: Calcium mobilization in vitamin-D deficient weanling Sprague-Dawley rat bone assessed as increase in serum calcium level at 32 to 35100 pmol, ip administered every 24 hrs for 4 consecutive days measured 24 hrs post last dose relative to vehicle treated control; type: functional, organism-based; in short: as §1
[7] = tested on: Rattus norvegicus; experiment: as §2, with “35100” for “7020”; type: functional, organism-based
[8] = target: T2, Vitamin D3 receptor (Rattus norvegicus) (UniProt P13053); experiment: Activation of VDR-mediated 24-hydroxylase transcription in rat osteosarcoma cells after 16 hrs by luciferase reporter gene assay
T2 sequence (whole entry): T1 sequence (P13053 whole entry)

[9] = tested on: Rattus norvegicus; experiment: Calcium mobilization in vitamin-D deficient weanling Sprague-Dawley rat bone assessed as increase in serum calcium level at 32 to 2340 pmol, ip administered every 24 hrs for 4 consecutive days measured 24 hrs post last dose relative to vehicle treated control; type: functional, organism-based; in short: as §1
[10] = tested on: Rattus norvegicus; experiment: Calcium mobilization in vitamin-D deficient weanling Sprague-Dawley rat intestine assessed as increase in serosal/mucosal calcium level at 32 to 2340 pmol, ip administered every 24 hrs for 4 consecutive days measured 24 hrs post last dose by everted gut sac method relative to vehicle treated control; type: functional, organism-based

SMILES	Ki [3] [nM]	EC50 [4] [nM]	ED50 [8] [nM]	Activity [1]	Activity [2]	Ratio ED50 [5]	Activity [6]	Activity [7]	Activity [9]	Activity [10]
C=C1/C(=C\C=C2/CCC[C@]3(C)[C@@H]([C@H](C)CCCC(C)(C)O)CC[C@@H]23)C[C@@H](O)C[C@@H]1O				Active	Active					
C=C1[C@H](O)CC(=C/C=C2\CCC[C@]3(C)[C@@H]([C@H](C)[C@@H](C)CCC(C)(C)O)CC[C@@H]23)C[C@H]1O	0.1	0.9	0.2			2.2	inactive	inactive		
C=C1[C@H](O)CC(=C/C=C2\CCC[C@]3(C)[C@@H]([C@@H](C)CCCC(C)(C)O)CC[C@@H]23)C[C@H]1O [DP001]		0.08	0.007			25				

Second part, led by results:

Ki [3] [nM]	EC50 [4] [nM]	ED50 [8] [nM]	SMILES	Activity [1]	Activity [2]	Ratio ED50 [5]	Activity [6]	Activity [7]	Activity [9]	Activity [10]
0.2	10	5	C=C1[C@H](O)CC(=C/C=C2\CCC[C@]3(C)[C@@H]([C@H](C)[C@H](C)CCC(C)(C)O)CC[C@@H]23)C[C@H]1O			0.2	Active	Active		
0.06	1	0.6	C=C1[C@H](O)CC(=C/C=C2\CCC[C@]3(C)[C@@H]([C@@H](C)C(C)(C)CCC(C)(C)O)CC[C@@H]23)C[C@H]1O			2	inactive	inactive		
0.02	0.9	0.03	C=C1[C@H](O)CC(=C/C=C2\CCC[C@]3(C)[C@@H]([C@H](C)C(C)(C)CCC(C)(C)O)CC[C@@H]23)C[C@H]1O			2.2	inactive	inactive		
0.04	0.02	0.007	C=C1[C@H](O)CC(=C/C=C2\CCC[C@]3(C)[C@@H]([C@@H](C)[C@H](C)CCC(C)(C)O)CC[C@@H]23)C[C@H]1O			100			Active	Active
10	20	4	C=C1[C@H](O)CC(=C/C=C2\CCC[C@]3(C)[C@@H]([C@@H](C)[C@@H](C)CCC(C)(C)O)CC[C@@H]23)C[C@H]1O			0.1	Active	Active		
